{"source": "ChEMBL document CHEMBL1153775", "about": "“Synthesis, structure elucidation and antitumour activity of N-substituted amides of 3-(3-ethylthio-1,2,4-triazol-5-yl)propenoic acid” (Eur J Med Chem, 2009)", "key": {"T47D [1]": {"test_system": "T47D", "assay": "Cytotoxicity against human T47D cells assessed as growth inhibition at 0.35 mM after 24 hrs by spectrophotometer using BrdU labeling", "format": "functional", "conditions": "read-out: GI", "method_in_brief": "(§1)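 Human breast carcinoma T47D cells were plated at 10⁴ cells per mL on microtiter plates. Each compound was added at three doses, given as mM equivalents of three mass concentrations. Plates were incubated for 24, 48 or 72 h. The read-out was percent growth inhibition (GI).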"}, "A549 [2]": {"test_system": "A549", "assay": "Cytotoxicity against human A549 cells assessed as growth inhibition at 0.35 mM after 72 hrs by spectrophotometer using BrdU labeling", "format": "functional", "conditions": "A549, 72 h, read-out: GI"}, "[3]": {"assay": "Cytotoxicity against human HSF cells assessed as growth inhibition at 0.17 mM after 72 hrs by spectrophotometer using BrdU labeling", "format": "cell-based", "conditions": "read-out: GI"}, "A549 [4]": {"test_system": "A549", "assay": "Cytotoxicity against human A549 cells assessed as growth inhibition at 0.03 mM after 72 hrs by spectrophotometer using BrdU labeling", "format": "functional", "conditions": "A549, 72 h, read-out: GI"}, "A549 [5]": {"test_system": "A549", "assay": "Cytotoxicity against human A549 cells assessed as growth inhibition at 0.35 mM after 24 hrs by spectrophotometer using BrdU labeling", "format": "functional", "conditions": "A549, 24 h, read-out: GI"}, "T47D [6]": {"test_system": "T47D", "assay": "Cytotoxicity against human T47D cells assessed as growth inhibition at 0.03 mM after 24 hrs by spectrophotometer using BrdU labeling", "format": "functional", "conditions": "read-out: GI"}, "[7]": {"assay": "Cytotoxicity against human HSF cells assessed as growth inhibition at 0.35 mM after 48 hrs by spectrophotometer using BrdU labeling", "format": "cell-based", "conditions": "read-out: GI"}, "[8]": {"assay": "Cytotoxicity against human HSF cells assessed as growth inhibition at 0.03 mM after 24 hrs by spectrophotometer using BrdU labeling", "format": "cell-based", "conditions": "read-out: GI"}, "A549 [9]": {"test_system": "A549", "assay": "Cytotoxicity against human A549 cells assessed as growth inhibition at 0.03 mM after 48 hrs by spectrophotometer using BrdU labeling", "format": "functional", "conditions": "A549, 48 h, read-out: GI"}, "A549 [10]": {"test_system": "A549", "assay": "Cytotoxicity against human A549 cells assessed as growth inhibition at 0.17 mM after 48 hrs by spectrophotometer using BrdU labeling", "format": "functional", "conditions": "A549, 48 h, read-out: GI"}, "A549 [11]": {"test_system": "A549", "assay": "Cytotoxicity against human A549 cells assessed as growth inhibition at 0.17 mM after 72 hrs by spectrophotometer using BrdU labeling", "format": "functional", "conditions": "A549, 72 h, read-out: GI"}, "T47D [12]": {"test_system": "T47D", "assay": "Cytotoxicity against human T47D cells assessed as growth inhibition at 0.03 mM after 72 hrs by spectrophotometer using BrdU labeling", "format": "functional", "conditions": "read-out: GI"}, "A549 [13]": {"test_system": "A549", "assay": "Cytotoxicity against human A549 cells assessed as growth inhibition at 0.17 mM after 24 hrs by spectrophotometer using BrdU labeling", "format": "functional", "conditions": "A549, 24 h, read-out: GI"}, "[14]": {"assay": "Cytotoxicity against human HSF cells assessed as growth inhibition at 0.03 mM after 48 hrs by spectrophotometer using BrdU labeling", "format": "cell-based", "conditions": "read-out: GI"}, "A549 [15]": {"test_system": "A549", "assay": "Cytotoxicity against human A549 cells assessed as growth inhibition at 0.03 mM after 24 hrs by spectrophotometer using BrdU labeling", "format": "functional", "conditions": "A549, 24 h, read-out: GI"}, "[16]": {"assay": "Cytotoxicity against human HSF cells assessed as growth inhibition at 0.03 mM after 72 hrs by spectrophotometer using BrdU labeling", "format": "cell-based", "conditions": "read-out: GI"}, "[17]": {"assay": "Cytotoxicity against human HSF cells assessed as growth inhibition at 0.17 mM after 48 hrs by spectrophotometer using BrdU labeling", "format": "cell-based", "conditions": "read-out: GI"}, "T47D [18]": {"test_system": "T47D", "assay": "Cytotoxicity against human T47D cells assessed as growth inhibition at 0.35 mM after 48 hrs by spectrophotometer using BrdU labeling", "format": "functional", "conditions": "read-out: GI", "method_in_brief": "as §1"}, "T47D [19]": {"test_system": "T47D", "assay": "Cytotoxicity against human T47D cells assessed as growth inhibition at 0.17 mM after 24 hrs by spectrophotometer using BrdU labeling", "format": "functional", "conditions": "read-out: GI", "method_in_brief": "as §1"}, "A549 [20]": {"test_system": "A549", "assay": "Cytotoxicity against human A549 cells assessed as growth inhibition at 0.35 mM after 48 hrs by spectrophotometer using BrdU labeling", "format": "functional", "conditions": "A549, 48 h, read-out: GI"}, "[21]": {"assay": "Cytotoxicity against human HSF cells assessed as growth inhibition at 0.35 mM after 72 hrs by spectrophotometer using BrdU labeling", "format": "cell-based", "conditions": "read-out: GI"}, "T47D [22]": {"test_system": "T47D", "assay": "Cytotoxicity against human T47D cells assessed as growth inhibition at 0.03 mM after 48 hrs by spectrophotometer using BrdU labeling", "format": "functional", "conditions": "read-out: GI"}, "T47D [23]": {"test_system": "T47D", "assay": "Cytotoxicity against human T47D cells assessed as growth inhibition at 0.17 mM after 72 hrs by spectrophotometer using BrdU labeling", "format": "functional", "conditions": "read-out: GI", "method_in_brief": "as §1"}, "T47D [24]": {"test_system": "T47D", "assay": "Cytotoxicity against human T47D cells assessed as growth inhibition at 0.17 mM after 48 hrs by spectrophotometer using BrdU labeling", "format": "functional", "conditions": "read-out: GI", "method_in_brief": "as §1"}, "[25]": {"assay": "Cytotoxicity against human HSF cells assessed as growth inhibition at 0.35 mM after 24 hrs by spectrophotometer using BrdU labeling", "format": "cell-based", "conditions": "read-out: GI"}, "[26]": {"assay": "Cytotoxicity against human HSF cells assessed as growth inhibition at 0.17 mM after 24 hrs by spectrophotometer using BrdU labeling", "format": "cell-based", "conditions": "read-out: GI"}, "T47D [27]": {"test_system": "T47D", "assay": "Cytotoxicity against human T47D cells assessed as growth inhibition at 0.35 mM after 72 hrs by spectrophotometer using BrdU labeling", "format": "functional", "conditions": "read-out: GI", "method_in_brief": "as §1"}}, "data": [{"smiles": "CCSc1n[nH]c(/C=C\\C(=O)Nc2cccc(C)c2)n1", "values": [{"measurement": "inhibition of growth at 350 µM", "setting": "T47D [1]", "result": 0, "unit": "%"}, {"measurement": "inhibition of growth at 350 µM", "setting": "A549 [2]", "result": 50, "unit": "%"}, {"measurement": "inhibition at 72 h, 170 µM", "setting": "[3]", "result": 50, "unit": "%"}, {"measurement": "inhibition of growth at 30 µM", "setting": "A549 [4]", "result": 0, "unit": "%"}, {"measurement": "inhibition of growth at 350 µM", "setting": "A549 [5]", "result": 50, "unit": "%"}, {"measurement": "inhibition of growth at 30 µM", "setting": "T47D [6]", "result": 0, "unit": "%"}, {"measurement": "inhibition at 48 h, 350 µM", "setting": "[7]", "result": 50, "unit": "%"}, {"measurement": "inhibition at 24 h, 30 µM", "setting": "[8]", "result": 0, "unit": "%"}, {"measurement": "inhibition of growth at 30 µM", "setting": "A549 [9]", "result": 5, "unit": "%"}, {"measurement": "inhibition of growth at 170 µM", "setting": "A549 [10]", "result": 50, "unit": "%"}, {"measurement": "inhibition of growth at 170 µM", "setting": "A549 [11]", "result": 25, "unit": "%"}, {"measurement": "inhibition of growth at 30 µM", "setting": "T47D [12]", "result": 5, "unit": "%"}, {"measurement": "inhibition of growth at 170 µM", "setting": "A549 [13]", "result": 50, "unit": "%"}, {"measurement": "inhibition at 48 h, 30 µM", "setting": "[14]", "result": 0, "unit": "%"}, {"measurement": "inhibition of growth at 30 µM", "setting": "A549 [15]", "result": 20, "unit": "%"}, {"measurement": "inhibition at 72 h, 30 µM", "setting": "[16]", "result": 0, "unit": "%"}, {"measurement": "inhibition at 48 h, 170 µM", "setting": "[17]", "result": 50, "unit": "%"}, {"measurement": "inhibition of growth at 350 µM", "setting": "T47D [18]", "result": 0, "unit": "%"}, {"measurement": "inhibition of growth at 170 µM", "setting": "T47D [19]", "result": 5, "unit": "%"}, {"measurement": "inhibition of growth at 350 µM", "setting": "A549 [20]", "result": 50, "unit": "%"}, {"measurement": "inhibition at 72 h, 350 µM", "setting": "[21]", "result": 50, "unit": "%"}, {"measurement": "inhibition of growth at 30 µM", "setting": "T47D [22]", "result": 5, "unit": "%"}, {"measurement": "inhibition of growth at 170 µM", "setting": "T47D [23]", "result": 25, "unit": "%"}, {"measurement": "inhibition of growth at 170 µM", "setting": "T47D [24]", "result": 5, "unit": "%"}, {"measurement": "inhibition at 24 h, 350 µM", "setting": "[25]", "result": 5, "unit": "%"}, {"measurement": "inhibition at 24 h, 170 µM", "setting": "[26]", "result": 50, "unit": "%"}, {"measurement": "inhibition of growth at 350 µM", "setting": "T47D [27]", "result": 25, "unit": "%"}]}]}
